Measured values from ChEMBL document CHEMBL3120071, “Biologically active eremophilane-type sesquiterpenes from Camarops sp., an endophytic fungus isolated from Alibertia macrophylla” (J Nat Prod, 2014).

What was measured:
[1] = Cytotoxicity against human neutrophils at < 100 uM after 60 mins by trypan blue exclusion assay; type: cell-based; details: neutrophil, 1 h
How it was run: (§1)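 Human neutrophil viability was assessed by trypan blue exclusion after compound exposure at up to 100 μM for up to 60 min, including 10 μM, the concentration used in the respiratory burst studies.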

[2] = Antioxidant activity […] assessed as […] HOCl scavenging activity by spectrophotometry; type: functional
How it was run: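 Cell-free HOCl scavenging. HOCl was made by diluting commercial bleach and quantified at 292 nm (ε = 350 mol−1 cm−1). It reacts with taurine to give taurine chloramine, which oxidizes TMB. Absorbance was read at 655 nm, with quercetin as the positive control.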

Myeloperoxidase = target: T1, Myeloperoxidase (Homo sapiens, UniProt P05164); test: Inhibition of myeloperoxidase (unknown origin) using HOCl/taurine as substrate assessed as inhibition of taurine chloramine production by spectrophotometry; type: single protein
T1 sequence (P05164 whole entry): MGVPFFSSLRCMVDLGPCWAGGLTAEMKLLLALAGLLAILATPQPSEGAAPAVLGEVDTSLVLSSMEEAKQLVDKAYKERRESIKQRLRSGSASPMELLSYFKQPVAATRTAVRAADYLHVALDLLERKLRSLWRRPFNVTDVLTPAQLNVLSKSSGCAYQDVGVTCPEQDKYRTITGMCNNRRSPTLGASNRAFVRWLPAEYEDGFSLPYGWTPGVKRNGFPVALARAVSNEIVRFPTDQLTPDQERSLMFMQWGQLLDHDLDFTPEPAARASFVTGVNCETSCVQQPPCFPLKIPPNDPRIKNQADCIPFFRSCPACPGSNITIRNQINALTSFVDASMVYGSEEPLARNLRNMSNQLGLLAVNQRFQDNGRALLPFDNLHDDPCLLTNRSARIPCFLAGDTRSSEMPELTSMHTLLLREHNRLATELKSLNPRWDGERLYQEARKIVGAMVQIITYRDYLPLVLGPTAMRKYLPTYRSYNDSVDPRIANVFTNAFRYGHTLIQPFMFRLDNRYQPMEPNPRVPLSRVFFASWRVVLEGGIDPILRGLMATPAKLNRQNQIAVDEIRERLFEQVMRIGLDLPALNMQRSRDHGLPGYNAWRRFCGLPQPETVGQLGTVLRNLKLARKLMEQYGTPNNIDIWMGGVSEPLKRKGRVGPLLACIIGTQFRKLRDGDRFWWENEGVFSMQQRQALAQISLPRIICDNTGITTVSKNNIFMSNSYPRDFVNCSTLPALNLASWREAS
How it was run: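 MPO, quantified by absorbance at 430 nm (ε = 89 000 mol−1 cm−1 per heme), chlorinating activity was measured. The HOCl produced reacts with taurine to give taurine chloramine, which oxidizes TMB to a blue product read at 655 nm. 5-Fluorotryptamine was the positive control.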

[3] = Antioxidant activity […] assessed as xanthine/xanthine oxidase-induced ROS scavenging activity by WST-1 assay; type: functional
How it was run: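 Superoxide was generated by xanthine/xanthine oxidase and detected as reduction of the tetrazolium salt WST-1 to a soluble formazan (modified Tan and Berridge method). Quercetin was the positive control.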

[4] = Cytotoxicity against human neutrophils assessed as cell viability at 10 uM by trypan blue exclusion assay; type: functional; details: Neutrophil, read-out: Activity; how it was run: as §1
Neutrophil = test: (§2) Antioxidant activity in human neutrophils assessed as inhibition of oxidative burst-induced ROS production by chemiluminescence assay; type: functional, cell-based
How it was run: (§3)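 Human neutrophils were isolated and the respiratory burst was stimulated. Total ROS were measured by luminol-enhanced chemiluminescence (LumCL). DMSO replaced compound in the blanks, taken as 100%. Quercetin and apocynin served as positive controls, and IC50 was taken from concentration–response data.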

[5] = as §2; type: functional, cell-based; details: Neutrophil; how it was run: as §3

Row | Structure (SMILES) | IC50 [2] | IC50 (Myeloperoxidase) | IC50 [5] | Activity [1] | IC50 [3] | viability at 10 µM [4] | Activity (Neutrophil)
1 | COc1cc(C(C)=O)ccc1O [APOCYNIN] | – | – | 3.9 µM | – | – | – | –
2 | O=c1c(O)c(-c2ccc(O)c(O)c2)oc2cc(O)cc(O)c12 [QUERCETIN] | – | – | 4.86 µM | – | – | – | –
3 | C=C(CO)[C@@]12O[C@@H]1[C@@]1(C)C(=CC2=O)[C@H](OC(=O)C(O)(CO)CC(C)CC(C)CC)CC[C@@H]1C (stereo not given in full) [XYLARENONE D] | > 100 µM | > 100 µM | 5.73 µM | Non-toxic | > 100 µM | > 98% | Dose-dependent effect

Further lines, with some results ahead:

Row | IC50 [2] | IC50 (Myeloperoxidase) | IC50 [5] | Structure (SMILES) | Activity [1] | IC50 [3] | viability at 10 µM [4] | Activity (Neutrophil)
4 | > 100 µM | > 100 µM | 4.17 µM | CCC(C)CC(C)CC(O)(CO)C(=O)O[C@@H]1CC[C@H](C)[C@@]2(C)C=C([C@@H](C)CO)C(=O)C=C12 (stereo not given in full) | Non-toxic | > 100 µM | > 98% | Dose-dependent effect
5 | > 100 µM | > 100 µM | 5.9 µM | CCC(C)CC(C)CC(O)(CO)C(=O)O[C@@H]1CC[C@H](C)[C@@]2(C)C=C([C@H](C)CO)C(=O)C=C12 (stereo not given in full) | Non-toxic | > 100 µM | > 98% | Dose-dependent effect
6 | > 100 µM | > 100 µM | 6.13 µM | C=C(CO)[C@@]12O[C@@H]1[C@@]1(C)C(=CC2=O)[C@H](OC(=O)C(C)CC(C)CC(C)CC)CC[C@@H]1C (stereo not given in full) [XYLARENONE C] | Non-toxic | > 100 µM | > 98% | Dose-dependent effect
